# Source: ChEMBL document CHEMBL3400098, “Aza follow-ups to BI 207524, a thumb pocket 1 HCV NS5B polymerase inhibitor. Part 1: Mitigating the genotoxic liability of an aniline metabolite” (Bioorg Med Chem Lett, 2015)
# Columns and labels:
# [1] = Half life in cynomolgous monkey liver microsomes at 2 uM; assay type: ADME, Macaca fascicularis; details: cynomolgus monkey
# Summary of the method: (§1)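 Stability in liver microsomes with 2 µM initial compound concentration; half-life recorded.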
# Hepatitis C virus [2] = assay: Antiviral activity against Hepatitis C virus genotype 1b infected in human Huh cells assessed as inhibition of viral replication by luciferase reporter assay; assay type: functional, cell-based, Hepacivirus hominis
# Summary of the method: (§2)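 HCV replicon EC50 determined in duplicate, using either a GT1b luciferase reporter read-out or RT-PCR quantification of replicon RNA.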
# Cynomolgus monkey [3] = assay: Dose normalized Cmax in cynomolgous monkey at 10 mg/kg, po and 2 mg/kg, iv; assay type: ADME, organism-based, Macaca fascicularis; details: in vivo
# Summary of the method: (§3)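 Cynomolgus monkeys fasted overnight, then given 10 mg/kg orally as a suspension in 0.5% methylcellulose, 0.3% Tween-80 and 1% NMP. IV bolus of 2 mg/kg in 70% PEG-400:30% water. Oral values normalized to 5 mg/kg. Plasma analysed by non-compartmental methods.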
# [4] = Dose normalized bioavailability in cynomolgous monkey at 10 mg/kg, po and 2 mg/kg, iv; assay type: ADME, organism-based, Macaca fascicularis; details: cynomolgus monkey, in vivo, read-out: F/dose; summary of the method: as §3
# Cynomolgus monkey [5] = assay: Dose normalized half life in cynomolgous monkey at 10 mg/kg, po and 2 mg/kg, iv; assay type: ADME, organism-based, Macaca fascicularis; details: in vivo; summary of the method: as §3
# Hepatitis C virus [6] = assay: Antiviral activity against Hepatitis C virus genotype 1a infected in human Huh cells assessed as inhibition of viral replication by RT-PCR-based replicon assay; assay type: functional, cell-based, Hepacivirus hominis; details: subtype 1a; summary of the method: as §2
# [7] = Half life in dog at 5 mg/kg, po and 2 mg/kg, iv; assay type: ADME, organism-based, Canis lupus familiaris; details: in vivo
# Summary of the method: (§4)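 Animals fasted overnight. Oral dose given as a suspension in 0.5% methylcellulose, 0.3% Tween-80 and 1% NMP. IV bolus of 2 mg/kg given in 70% PEG-400:30% water. N = 3 per dose and per route. Plasma kept on ice, spun at 4 °C and stored at about −20 °C. Calibration standards prepared in blank plasma, LOQ 7 ng/mL. Non-compartmental analysis.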
# [8] = Half life in dog liver microsomes at 2 uM; assay type: ADME, Canis lupus familiaris; summary of the method: as §1
# [9] = Ratio of drug up take in liver to plasma of rat at 5 mg/kg, po measured at 6 hrs post dose; assay type: ADME, organism-based; design: dose 5 mg/kg, route oral
# Rattus norvegicus = assay: Dose normalized Cmax in rat at 10 mg/kg, po; assay type: ADME, organism-based; design: dose 10 mg/kg, route oral; details: in vivo
# Summary of the method: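 Rats dosed orally at 10 mg/kg as a suspension in 0.5% methylcellulose, 0.3% Tween-80 and 1% NMP. Plasma Cmax normalized to 5 mg/kg.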
# [10] = Permeability coefficient, Kp for ratio of drug uptake in liver to plasma in rat; assay type: ADME
# [11] = Bioavailability in dog at 5 mg/kg, po and 2 mg/kg, iv; assay type: ADME, organism-based, Canis lupus familiaris; details: in vivo; summary of the method: as §4
# Cynomolgus monkey [12] = assay: Dose normalized volume of distribution at steady state in cynomolgous monkey at 10 mg/kg, po and 2 mg/kg, iv; assay type: ADME, organism-based, Macaca fascicularis; details: in vivo; summary of the method: as §3
# [13] = Bioavailability in rat at 5 mg/kg, po and 2 mg/kg, iv; assay type: ADME, organism-based; details: in vivo; summary of the method: as §4
# [14] = AUC in dog at 5 mg/kg, po and 2 mg/kg, iv; assay type: ADME, organism-based, Canis lupus familiaris; details: plasma; summary of the method: as §4
# Hepatitis C virus [15] = assay: Antiviral activity against Hepatitis C virus genotype 1b infected in human Huh cells assessed as inhibition of viral replication by RT-PCR-based replicon assay; assay type: functional, cell-based, Hepacivirus hominis; summary of the method: as §2
# [16] = AUC in rat at 5 mg/kg, po and 2 mg/kg, iv; assay type: ADME, organism-based; details: plasma; summary of the method: as §4
# [17] = Clearance in cynomolgous monkey at 2 mg/kg, iv; assay type: ADME, organism-based, Macaca fascicularis; design: dose 2 mg/kg, route intravenous; details: cynomolgus monkey, in vivo; summary of the method: as §4
# [18] = Cmax in dog at 5 mg/kg, po and 2 mg/kg, iv; assay type: ADME, organism-based, Canis lupus familiaris; details: in vivo; summary of the method: as §4
# [19] = Cmax in rat at 5 mg/kg, po and 2 mg/kg, iv; assay type: ADME, organism-based; details: in vivo; summary of the method: as §4
# Cynomolgus monkey [20] = assay: Dose normalized AUC in cynomolgous monkey at 10 mg/kg, po and 2 mg/kg, iv; assay type: ADME, organism-based, Macaca fascicularis; details: in vivo; summary of the method: as §3
# [21] = Inhibition of Hepatitis C virus genotype 1b C-terminal truncated NS5B RNA dependent RNA polymerase delta21 expressed in Escherichia coli by scintillation proximity assay; design: species or system Hepatitis C virus subtype 1b
# Summary of the method: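 Biochemical polymerase inhibition using a C-terminally truncated GT1b NS5BΔ21 construct. Values are the mean of duplicate measurements (n ≥ 2).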
# Macaca mulatta [22] = assay: Bioavailability in rhesus monkey at 5 mg/kg, po and 2 mg/kg, iv; details: in vivo
# Macaca mulatta [23] = assay: Half life in rhesus monkey at 5 mg/kg, po and 2 mg/kg, iv; details: in vivo
# [24] = Clearance in rhesus monkey at 2 mg/kg, iv; details: in vivo
# [25] = Cytotoxicity against human HuH7 cells assessed as reduction in cell viability by MTT assay; assay type: cell-based; details: Huh-7 cells, read-out: TC50 (the source's name)
# Summary of the method: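 Cytotoxicity (TC50) measured by MTT read-out in the Huh-7 cell line.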
# Macaca mulatta [26] = assay: AUC in rhesus monkey at 5 mg/kg, po and 2 mg/kg, iv; details: plasma
# [27] = Volume of distribution at steady state in dog at 5 mg/kg, po and 2 mg/kg, iv; assay type: ADME, organism-based, Canis lupus familiaris; details: in vivo, read-out: Vdss; summary of the method: as §4
# Macaca mulatta [28] = assay: Cmax in rhesus monkey at 5 mg/kg, po and 2 mg/kg, iv; details: in vivo
# [29] = Half life in rat at 5 mg/kg, po and 2 mg/kg, iv; assay type: ADME, organism-based; details: in vivo; summary of the method: as §4
# [30] = Volume of distribution at steady state in rat at 5 mg/kg, po and 2 mg/kg, iv; assay type: ADME, organism-based; details: in vivo, read-out: Vdss; summary of the method: as §4
# [31] = Clearance in dog at 2 mg/kg, iv; assay type: ADME, organism-based, Canis lupus familiaris; design: dose 2 mg/kg, route intravenous; details: in vivo; summary of the method: as §4
# [32] = Lipophilicity, log D of the compound at pH 7.4; assay type: physicochemical; details: buffer
# [33] = Half life in rat liver microsomes at 2 uM; assay type: ADME; summary of the method: as §1
# [34] = Half life in rhesus monkey liver microsomes at 2 uM
# Macaca mulatta [35] = assay: Volume of distribution at steady state in rhesus monkey at 5 mg/kg, po and 2 mg/kg, iv; details: in vivo, read-out: Vdss
# [36] = Cmax in rat at 5 mg/kg, po; assay type: ADME, organism-based; design: dose 5 mg/kg, route oral; details: in vivo
# Summary of the method: (§5)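 Rats fasted overnight, then given a single compound orally at 5 mg/kg in 0.5% methylcellulose, 0.3% Tween-80 and 1% NMP. Plasma Cmax measured. Liver/plasma concentration ratio taken at 8 h for single-compound dosing.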
# [37] = Ratio of drug up take in liver to plasma of rat at 5 mg/kg, po measured at 8 hrs post dose; assay type: ADME, organism-based; design: dose 5 mg/kg, route oral; summary of the method: as §5
# [38] = Clearance in rat at 2 mg/kg, iv; assay type: ADME, organism-based; design: dose 2 mg/kg, route intravenous; details: in vivo; summary of the method: as §4
# [39] = Half life in human liver microsomes at 2 uM; assay type: ADME; summary of the method: as §1
# [40] = Permeability from apical to basolateral side of human Caco2 cells; assay type: ADME, cell-based; details: Caco-2, read-out: permeability
# Summary of the method: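 Caco-2 permeability measured in the apical-to-basolateral direction, reported in cm/s.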
# [41] = Ratio of drug up take in liver to plasma of rat at 4 mg/kg, po as cassette dosing measured at 2 hrs post dose; assay type: ADME, organism-based; design: dose 4 mg/kg, route oral
# Summary of the method: (§6)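 Cassette dosing: a mixture of 4 compounds, each at 4 mg/kg, given orally to 2 fasted rats in 0.5% methylcellulose, 0.3% Tween-80 and 1% NMP. Plasma sampled at 1 and 2 h. Liver/plasma ratio determined at 2 h.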
# [42] = Plasma concentration in rat at 4 mg/kg, po as cassette dosing measured at 1 hr post dose; assay type: ADME, organism-based; design: dose 4 mg/kg, route oral; summary of the method: as §6
# [43] = Plasma concentration in rat at 4 mg/kg, po as cassette dosing measured at 2 hrs post dose; assay type: ADME, organism-based; design: dose 4 mg/kg, route oral; summary of the method: as §6
Compound,EC50 (Hepatitis C virus [2]) [nM],EC50 (Hepatitis C virus [6]) [nM],half-life [7] [h],half-life at 2 µM [8] [h],Kp [10],bioavailability [11] [%],bioavailability [13] [%],AUC [14] [µM·h],EC50 (Hepatitis C virus [15]) [nM],AUC [16] [µM·h],Cmax [18] [µM],Cmax [19] [µM],IC50 [21] [nM],CC50 [25] [nM],logD [32],half-life at 2 µM [33] [h],Cmax [36] [µM],half-life at 2 µM [39] [h],Papp A→B [40] [×10⁻⁶ cm/s],also measured
CCOc1cc(NC(=O)C2(NC(=O)c3ccc4c(C5CCCC5)c(-c5ncc(Cl)cn5)n(C)c4c3)CCC2)ccc1/C=C/C(=O)O,13,29,4.5,2.92,5.5,29,19,38,11,9.6,4.1,3.2,84,–,–,–,–,–,–,half-life at 2 µM [1]: 1.6 h; Cmax/dose (Cynomolgus monkey [3]): 4.8 µM; bioavailability [4]: 72%; t1/2/dose (Cynomolgus monkey [5]): 3 h; Kp at 6 h [9]: 5.5; Cmax/dose (Rattus norvegicus): 3.2 µM; Vdss/dose (Cynomolgus monkey [12]): 0.6 L/kg; clearance [17]: 3.6 mL/min/kg; AUC/dose (Cynomolgus monkey [20]): 26 µM·h
CCOc1nc(NC(=O)C2(NC(=O)c3ccc4c(C5CCCC5)c(-c5ncc(Cl)cn5)n(C)c4c3)CCC2)ccc1/C=C/C(=O)O,15,27,6.1,3.65,2.6,40,42,56,14,17,10,5.8,85,56000,> 5.9,1.85,5.9,–,–,bioavailability (Macaca mulatta [22]): 11%; half-life (Macaca mulatta [23]): 2 h; clearance [24]: 1.5 mL/min/kg; AUC (Macaca mulatta [26]): 8.9 µM·h; Vd [27]: 0.28 L/kg; Cmax (Macaca mulatta [28]): 2.6 µM; half-life [29]: 1.5 h; Vd [30]: 0.28 L/kg; clearance [31]: 0.9 mL/min/kg; half-life at 2 µM [34]: 0.533 h; Vd (Macaca mulatta [35]): 0.06 L/kg; Kp at 8 h [37]: 2; clearance [38]: 3.1 mL/min/kg
CCOc1cc(NC(=O)C2(NC(=O)c3ccc4c(C5CCCC5)c(-c5ncc(Cl)cn5)n(C)c4c3)CCC2)ncc1/C=C/C(=O)O,33,–,–,–,–,–,–,–,–,–,–,–,85,> 10000,3,1.73,1.8,2.42,15,–
CCOc1cc(NC(=O)C2(NC(=O)c3ccc4c(C5CCCC5)c(-c5ncc(Cl)cn5)n(C)c4c3)CCC2)cnc1/C=C/C(=O)O,20,–,–,–,–,–,–,–,–,–,–,–,110,> 10000,3.9,2.38,–,4.58,7.5,Kp at 2 h [41]: 5; concentration at 1 h [42]: 0.4 µM; concentration at 2 h [43]: 0.1 µM
